Measured values taken from ChEMBL document CHEMBL4308914, “Discovery of potent, low-absorbable sodium-dependent glucose cotransporter 1 (SGLT1) inhibitor SGL5213 for type 2 diabetes treatment” (Bioorg Med Chem, 2019).

Tests used:
[1] = target: T1, Sodium/glucose cotransporter 1 (Homo sapiens, UniProt P13866); test: Inhibition of human SGLT1 expressed in CHOK1 cells assessed as reduction in sodium-dependent glucose uptake after 30 mins in presence of [14C]-methyl-alpha -D-glucopyranoside by microbeta counting method; type: cell-based
T1 sequence (P13866 whole entry): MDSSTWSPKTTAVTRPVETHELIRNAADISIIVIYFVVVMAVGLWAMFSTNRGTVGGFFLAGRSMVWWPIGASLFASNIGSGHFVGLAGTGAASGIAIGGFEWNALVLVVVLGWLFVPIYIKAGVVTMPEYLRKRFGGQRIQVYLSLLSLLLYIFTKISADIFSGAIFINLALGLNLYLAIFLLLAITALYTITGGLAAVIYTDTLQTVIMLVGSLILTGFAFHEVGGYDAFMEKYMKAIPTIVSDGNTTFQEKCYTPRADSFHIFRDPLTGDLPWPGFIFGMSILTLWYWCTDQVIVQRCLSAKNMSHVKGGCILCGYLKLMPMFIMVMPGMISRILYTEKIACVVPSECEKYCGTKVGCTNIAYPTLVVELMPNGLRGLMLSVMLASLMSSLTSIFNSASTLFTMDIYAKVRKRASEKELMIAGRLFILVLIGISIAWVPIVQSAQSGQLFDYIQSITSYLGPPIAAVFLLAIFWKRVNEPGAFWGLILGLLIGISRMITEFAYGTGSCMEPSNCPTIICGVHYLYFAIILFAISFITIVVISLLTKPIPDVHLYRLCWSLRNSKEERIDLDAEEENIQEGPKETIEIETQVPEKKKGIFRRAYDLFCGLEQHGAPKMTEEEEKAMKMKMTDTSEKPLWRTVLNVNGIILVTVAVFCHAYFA
Summary of the method: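 CHO-K1 cells stably expressing human SGLT1, preincubated 20 min in Na-free choline buffer (pH 7.4). Uptake buffer (140 mM NaCl, HEPES/Tris pH 7.4) with 0.1 mM methyl-α-D-glucopyranoside plus [14C] tracer and test compound, 30 min at 37 °C. Cells washed, lysed in NaOH, radioactivity counted. Choline-for-Na buffer as background. Six concentrations; IC50 vs untreated control; mean of at least two experiments.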

[2] = target: T2, Sodium/glucose cotransporter 2 (Homo sapiens, UniProt P31639); test: Inhibition of human SGLT2 expressed in CHOK1 cells assessed as reduction in sodium-dependent glucose uptake after 1 hr in presence of [14C]-methyl-alpha -D-glucopyranoside by microbeta counting method; type: cell-based
T2 sequence (P31639 whole entry): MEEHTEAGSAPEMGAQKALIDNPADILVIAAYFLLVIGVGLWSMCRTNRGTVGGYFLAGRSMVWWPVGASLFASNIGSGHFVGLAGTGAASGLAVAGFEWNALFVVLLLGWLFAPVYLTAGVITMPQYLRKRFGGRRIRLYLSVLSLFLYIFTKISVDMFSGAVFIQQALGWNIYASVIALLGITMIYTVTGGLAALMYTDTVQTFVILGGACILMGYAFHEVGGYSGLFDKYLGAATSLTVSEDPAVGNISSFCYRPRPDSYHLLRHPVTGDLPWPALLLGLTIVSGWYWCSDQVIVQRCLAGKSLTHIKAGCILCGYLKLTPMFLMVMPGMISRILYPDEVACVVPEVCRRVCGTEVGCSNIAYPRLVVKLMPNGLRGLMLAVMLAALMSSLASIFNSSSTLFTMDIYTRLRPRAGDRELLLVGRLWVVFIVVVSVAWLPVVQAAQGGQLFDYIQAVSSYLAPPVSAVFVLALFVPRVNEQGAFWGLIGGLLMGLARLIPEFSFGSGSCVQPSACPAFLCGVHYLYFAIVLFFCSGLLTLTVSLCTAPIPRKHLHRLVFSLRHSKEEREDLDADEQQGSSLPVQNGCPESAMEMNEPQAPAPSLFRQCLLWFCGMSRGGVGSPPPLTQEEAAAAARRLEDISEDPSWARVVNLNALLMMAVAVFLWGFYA
Summary of the method: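 Human SGLT2 stably expressed in CHO-K1 cells; 20 min Na-free choline pretreatment, then Na+ uptake buffer pH 7.4 with 1 mM methyl-α-D-glucopyranoside containing [14C] label plus compound, 1 h at 37 °C. Washed, NaOH lysis, scintillation counting; Na-free buffer for background. IC50 from six concentrations relative to uninhibited uptake; mean of at least two experiments.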

[3] = Permeability of the compound at pH 7.4 by PAMPA assay; type: ADME; conditions: read-out: permeability
Summary of the method: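 PAMPA at pH 7.4: filter coated with GIT-0 lipid; donor compartment holds compound in universal buffer at 25 μM or 5 μM; permeability reported as ×10⁻⁶ cm/s.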

[4] = Drug excretion in bile duct cannulated Sprague-Dawley rat urine at 0.3 mg/kg, iv administered as single dose after 24 hrs by LCMS analysis; type: ADME, organism-based; conditions: read-out: Drug excretion
Summary of the method: (§1)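 Bile duct-cannulated SD rats given single i.v. dose in saline; urine and bile collected over 24 h. Unchanged drug quantified by LC-MS/MS and expressed as cumulative % of dose; mean ± SD of three animals.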

[5] = Oral bioavailability in Sprague-Dawley rat at 30 mg/kg; type: ADME, organism-based; conditions: in vivo
Summary of the method: (§2)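 Fasted male SD rats dosed orally in 0.5% CMC Na; tail-vein plasma sampled over time and analysed by LC-MS/MS. Non-compartmental analysis; bioavailability relative to i.v. dosing in saline; mean of three animals.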

[6] = Total clearance in Sprague-Dawley rat at 0.4 mg/kg, iv; type: ADME, organism-based; conditions: in vivo
Summary of the method: (§3)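 Fasted male SD rats, single i.v. dose in saline; tail-vein blood sampled over time, plasma analysed by LC-MS/MS. Parameters by non-compartmental analysis; mean of three animals.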

[7] = Volume of distribution at steady sate in Sprague-Dawley rat at 0.4 mg/kg, iv; type: ADME, organism-based; conditions: in vivo, read-out: Vdss; summary of the method: as §3
[8] = Cmax in Sprague-Dawley rat at 30 mg/kg, po; type: ADME, organism-based; design: dose 30 mg/kg, route oral; conditions: in vivo; summary of the method: as §2
[9] = Drug uptake in Sprague-Dawley rat kidney at 0.3 mg/kg, iv administered as single dose after 72 hrs by LCMS analysis; type: ADME, organism-based; conditions: read-out: Drug uptake
Summary of the method: (§4)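 Fasted male SD rats given single i.v. dose in saline; animals euthanized at 2, 24 and 72 h, kidneys homogenized in purified water and unchanged drug measured by LC-MS/MS (ng/g tissue). Mean ± SD of three animals; 72 h level also expressed relative to 2 h value.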

[10] = Drug excretion in bile duct cannulated Sprague-Dawley rat bile at 0.3 mg/kg, iv administered as single dose after 24 hrs by LCMS analysis; type: ADME, organism-based; conditions: read-out: Drug excretion; summary of the method: as §1
[11] = Drug uptake in Sprague-Dawley rat kidney assessed as unchanged drug level at 0.3 mg/kg, iv administered as single dose after 72 hrs by LCMS analysis relative to control; type: ADME, organism-based; conditions: in vivo; summary of the method: as §4
[12] = Drug uptake in Sprague-Dawley rat kidney at 0.3 mg/kg, iv administered as single dose after 24 hrs by LCMS analysis; type: ADME, organism-based; conditions: read-out: Drug uptake; summary of the method: as §4
[13] = Drug uptake in Sprague-Dawley rat kidney at 0.3 mg/kg, iv administered as single dose after 2 hrs by LCMS analysis; type: ADME, organism-based; conditions: read-out: Drug uptake; summary of the method: as §4
[14] = Tmax in Sprague-Dawley rat at 30 mg/kg, po; type: ADME, organism-based; conditions: in vivo; summary of the method: as §2
[15] = Half life in Sprague-Dawley rat at 0.4 mg/kg, iv; type: ADME, organism-based; conditions: in vivo; summary of the method: as §3
[16] = Gastrointestinal toxicity in Sprague-Dawley rat assessed as induction of diarrhea at 0.3 to 3 mg/kg, po dosed just prior to sucrose loading measured up to 120 mins during sucrose tolerance test relative to control; type: organism-based; conditions: in vivo, 2 h
Rattus norvegicus [17] = test: Antidiabetic activity in Sprague-Dawley rat assessed as reduction in blood glucose AUC (0 to 2 hrs) at 0.3 to 3 mg/kg, po dosed just prior to sucrose loading measured up to 120 mins by sucrose tolerance test relative to control; type: functional
Rattus norvegicus [18] = test: Antidiabetic activity in Sprague-Dawley rat assessed as reduction in blood glucose AUC (0 to 2 hrs) at 1 mg/kg, po dosed just prior to sucrose loading measured up to 120 mins by sucrose tolerance test relative to control; type: functional; design: scale not given: the % may be the effect or the level left
Rattus norvegicus [19] = test: Antidiabetic activity in Sprague-Dawley rat assessed as reduction in blood glucose AUC (0 to 2 hrs) at 3 mg/kg, po dosed just prior to sucrose loading measured up to 120 mins by sucrose tolerance test relative to control; type: functional; design: scale not given: the % may be the effect or the level left
Rattus norvegicus [20] = test: Antidiabetic activity in Sprague-Dawley rat assessed as reduction in blood glucose AUC (0 to 2 hrs) at 0.3 mg/kg, po dosed just prior to sucrose loading measured up to 120 mins by sucrose tolerance test relative to control; type: functional; design: scale not given: the % may be the effect or the level left

For `Cc1cc(C)c([C@@H]2O[C@H](CO)[C@@H](O)[C@H](O)[C@H]2O)cc1Cc1ccc(/C=C/C(C)(C)C(=O)NC(C)(C)CO)cc1Cl`, the IC50 [1] was 176 nM.
For `Cc1cc(/C=C/C(C)(C)C(=O)NC(C)(C)CO)ccc1Cc1cc([C@@H]2O[C@H](CO)[C@@H](O)[C@H](O)[C@H]2O)c(C)cc1C`, the IC50 [2] was 84 nM, the Papp [3] was 7.5 ×10⁻⁶ cm/s and the IC50 [1] was 111 nM.
`Cc1cc(/C=C/C(C)(C)C(=O)NC(C)(C)C(=O)NCC(C)(C)N)ccc1Cc1cc([C@@H]2O[C@H](CO)[C@@H](O)[C@H](O)[C@H]2O)c(O)cc1C(C)C` showed a dose excreted at 24 h [4] of 5.3%, a bioavailability [5] of 0.09% and a clearance [6] of 62.7 mL/min/kg. The Vd [7] was 0.964 L/kg, the Cmax [8] was 5.34 ng/mL and the concentration at 72 h [9] was 12.5 ng/g. For the same compound, the dose excreted at 24 h [10] was 89.8%, the Drug uptake [11] was 1.2% and the concentration at 24 h [12] was 83.8 ng/g. It also gave a concentration at 2 h [13] of 1060 ng/g.
For `Cc1cc(O)c([C@@H]2O[C@H](CO)[C@@H](O)[C@H](O)[C@H]2O)cc1Cc1ccc(/C=C/C(C)(C)C(=O)NC(C)(C)CO)cc1`, the IC50 [1] was 21 nM.
In the case of `COc1cc(C(C)C)c(Cc2ccc(/C=C/C(C)(C)C(=O)NC(C)(C)CO)cc2)cc1[C@@H]1O[C@H](CO)[C@@H](O)[C@H](O)[C@H]1O`, the IC50 [2] is reported as 34 nM, the Papp [3] is reported as 1.8 ×10⁻⁶ cm/s and the IC50 [1] is reported as 36 nM.
`COc1cc(C(C)C)c(Cc2ccc(/C=C/C(C)(C)C(=O)NC(C)(C)C(=O)NCCN(C)C)cc2)cc1[C@@H]1O[C@H](CO)[C@@H](O)[C@H](O)[C@H]1O` gave a dose excreted at 24 h [4] of 18.1%, a bioavailability [5] of 0.17% and a Tmax [14] of 2.83 h. It also gave a clearance [6] of 67 mL/min/kg, a half-life [15] of 2.39 h and a Vd [7] of 1.64 L/kg. For the same compound, the Cmax [8] was 1.88 ng/mL, the Activity [16] was “Non-Toxic” and the Emax (Rattus norvegicus [17]) was 50.8%. It also gave a concentration at 72 h [9] of 29.2 ng/g, an Activity (Rattus norvegicus [18]) of 50.8% and a dose excreted at 24 h [10] of 65.1%. The Drug uptake [11] was 2.7%, the concentration at 24 h [12] was 104 ng/g and the Activity (Rattus norvegicus [19]) was 45.7%. It also gave an Activity (Rattus norvegicus [20]) of 27.5% and a concentration at 2 h [13] of 1090 ng/g.
`COc1cc(C(C)C)c(Cc2ccc(/C=C/C(C)(C)C(=O)NC(C)(C)C(=O)N3CCNCC3)cc2C)cc1[C@@H]1O[C@H](CO)[C@@H](O)[C@H](O)[C@H]1O` showed an IC50 [2] of 200 nM and an IC50 [1] of 34 nM.
`COc1cc(C(C)C)c(Cc2ccc(/C=C/C(C)(C)C(=O)NC(C)(C)CO)cc2C)cc1[C@@H]1O[C@H](CO)[C@@H](O)[C@H](O)[C@H]1O` showed an IC50 [2] of 354 nM and an IC50 [1] of 74 nM.
